Structures are written as SMILES.

A short description of data set [1]: Cytotoxicity against human TZM cells expressing GFP assessed as reduction in cell viability after 72 hrs by XTT assay. It is filed as cell-based. Summed up:
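TZM-GFP cells were seeded at 1×10^4 per well and exposed continuously to increasing compound concentrations for 72 h. Viable cells were measured by XTT. CC50 came from a log(inhibitor) vs normalized response, variable-slope fit, averaged across independent experiments. Duplicate wells, ≥2 experiments, mean ± SD.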
A general note: Formazan colour is commonly taken as a measure of viable cells.

Data set [2] relates to Human immunodeficiency virus 1. Put plainly: Antiviral activity against HIV 1 NL4-3 infected in human TZM cells expressing GFP assessed as inhibition LTR-activated GFP expression at 20 uM preincubated for 24 hrs followed by viral infection and measured after 48 hrs relative to control. The format is functional. The conditions noted are these: Human immunodeficiency virus 1, NL4-3, TZM, time 72 hrs. Summed up: (§1)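 TZM-GFP cells were seeded at 1×10^4 per well. After 24 h, medium was replaced with compound at a single concentration. After a further 24 h, cells were infected with HIV-1 NL4-3 (MOI = 1) and incubated 48 h. GFP-positive cells were counted by imaging and expressed as % inhibition of LTR-driven GFP versus compound-free DMSO control. Run in duplicate, at least two independent experiments.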

Data set [3] is described as follows: Half life in human liver microsomes at 1 uM in presence of NADPH preincubated for 15 mins followed by NADPH addition and measured up to 60 mins by LC-MS/MS analysis. Conditions: time 15-75 min. The format is ADME, Microsome. Summed up: (§2)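 Compound at 1 µM final was preincubated 15 min at 37 °C with human or mouse liver microsomes (0.5 mg/mL protein) and 1 mM MgCl2 in 0.1 M potassium phosphate, pH 7.4. The reaction was started with 1 mM NADPH at 37 °C and sampled at 0, 5, 15, 30 and 60 min. Samples were quenched in acetonitrile/0.1% formic acid with internal standard; t1/2 was determined by LC-MS/MS. A no-NADPH control ran in parallel. Done in duplicate.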
For orientation: Liver microsomes are vesicles of endoplasmic reticulum, rich in cytochrome P450 enzymes.

Data set [4] can be described thus: Half life in mouse liver microsomes at 1 uM in presence of NADPH preincubated for 15 mins followed by NADPH addition and measured up to 60 mins by LC-MS/MS analysis. It is filed as ADME, Microsome. Conditions: time 15-75 min. In short, it runs like this: as §2
Data set [5] deals with Human immunodeficiency virus 1. In words: Antiviral activity against HIV 1 NL4-3 infected in human TZM cells expressing GFP assessed as inhibition LTR-activated GFP expression at 2 uM preincubated for 24 hrs followed by viral infection and measured after 48 hrs relative to control. It is filed as functional. The conditions noted are these: Human immunodeficiency virus 1, NL4-3, TZM, time 72 hrs. In short, it runs like this:
as §1

The test system of data set [6] is Human immunodeficiency virus 1. In words: Antiviral activity against HIV 1 NL4-3 infected in human TZM cells expressing GFP assessed as reduction in LTR-activated GFP expression preincubated for 24 hrs followed by viral infection and measured after 48 hrs. The format is functional, organism-based. The conditions noted are these: Human immunodeficiency virus 1, NL4-3, TZM. In short, it runs like this:
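TZM-GFP cells were seeded at 1×10^4 per well. After 24 h they were given increasing compound concentrations for 24 h, then infected with HIV-1 NL4-3 (MOI = 1) for 48 h. GFP-positive cells were counted versus DMSO control. EC50 came from a log(inhibitor) vs normalized response, variable-slope fit, calculated per independent experiment and averaged. Duplicate wells, ≥2 experiments, mean ± SD.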

In the case of `CN(C(=O)[C@H](Cc1ccccc1)NC(=O)Cn1cnc2c1c(=O)n(C)c(=O)n2C)c1ccccc1`, the CC50 (as a rule, the concentration at which the toxic effect on the cells reaches its halfway point) at 72 h in data set [1] was more than 50 µM. In data set [2], the inhibition (usually the change of the read-out against control, counted positive when it falls) at 20 µM worked out at 94%. Besides, the half-life (as a rule, the time needed for the level to fall by half in the phase considered) at 1 µM in data set [3] amounted to 4.7 min; in data set [4], 1.2 min. For the same compound, in data set [5], the inhibition at 2 µM came to 10%.
For the compound `CCN(C(=O)[C@H](Cc1ccccc1)NC(=O)Cn1cnc2c1c(=O)n(C)c(=O)n2C)c1ccccc1`, the CC50 at 72 h in data set [1] was more than 50 µM. Moreover, the inhibition at 20 µM in data set [2] stood at 94%. Moreover, the inhibition at 2 µM in data set [5] was determined as 0%.
For `CN(C(=O)[C@H](Cc1ccccc1)NC(=O)Cn1cnc2c1c(=O)n(C)c(=O)n2C)c1cccc(Cl)c1`, the CC50 at 72 h in data set [1] was more than 50 µM. Also, in data set [2], the inhibition at 20 µM worked out at 71%. In data set [5], the inhibition at 2 µM is 0%.
Regarding `CN(C(=O)[C@H](Cc1ccccc1)NC(=O)Cc1c[nH]c2ccc(O)cc12)c1cccc(F)c1`, the CC50 at 72 h in data set [1] was determined as 47 µM. Besides, in data set [6], the EC50 (commonly the concentration giving half of the maximal effect) amounted to 0.32 µM.
`COc1ccc2[nH]cc(CC(=O)N[C@@H](Cc3ccccc3)C(=O)N(C)c3ccccc3)c2c1`: the CC50 at 72 h in data set [1] came to 48 µM. In addition, the EC50 in data set [6] was determined as 0.56 µM. Besides, the half-life at 1 µM was 1.2 min in data set [3] and 0.5 min in data set [4].
On to `COc1ccc2[nH]cc(CC(=O)N[C@@H](Cc3ccccc3)C(=O)N(C)c3ccc(F)cc3)c2c1`, for which, in data set [1], the CC50 at 72 h was more than 50 µM. Also, the EC50 in data set [6] was 0.57 µM.
The matching figures for `CN(C(=O)[C@H](Cc1ccccc1)NC(=O)Cc1c[nH]c2ccc(O)cc12)c1cccc(Br)c1`: more than 100 µM and 0.38 µM.
`COc1ccc2[nH]cc(CC(=O)N[C@@H](Cc3ccccc3)C(=O)N(C)c3ccc(C)cc3)c2c1`: the CC50 at 72 h in data set [1] is more than 50 µM. The EC50 in data set [6] stood at 0.28 µM.
With `CN(C(=O)[C@H](Cc1ccccc1)NC(=O)Cn1cnc2c1c(=O)n(C)c(=O)n2C)c1cccc(F)c1`, the CC50 at 72 h in data set [1] was more than 50 µM. The inhibition at 20 µM in data set [2] is 67%. Besides, the inhibition at 2 µM in data set [5] was 1%.
As for `CN(C(=O)[C@H](Cc1ccccc1)NC(=O)Cc1c[nH]c2ccc(O)cc12)c1cccc(C(F)(F)F)c1`, the CC50 at 72 h in data set [1] came out at 65 µM. In addition, the EC50 in data set [6] was determined as 0.48 µM.
With `CN(C(=O)[C@H](Cc1ccccc1)NC(=O)Cn1cnc2c1c(=O)n(C)c(=O)n2C)c1ccc(Cl)cc1`, in data set [1], the CC50 at 72 h is more than 50 µM. Besides, the inhibition at 20 µM in data set [2] came out at 96%. For the same compound, the inhibition at 2 µM in data set [5] amounted to 6%.
The matching figures for `CN(C(=O)[C@H](Cc1ccccc1)NC(=O)Cn1cnc2c1c(=O)n(C)c(=O)n2C)c1ccc(F)cc1`: more than 50 µM, 85% and 14%.
As to `CN(C(=O)[C@H](Cc1ccccc1)NC(=O)Cc1c[nH]c2ccc(O)cc12)c1cccc(Cl)c1`, the CC50 at 72 h in data set [1] is more than 100 µM. Also, in data set [6], the EC50 is 0.31 µM.
The matching figures for `CN(C(=O)[C@H](Cc1ccccc1)NC(=O)Cc1c[nH]c2ccc(O)cc12)c1ccc(F)cc1`: more than 50 µM and 0.46 µM.
`COc1ccc2[nH]cc(CC(=O)N[C@@H](Cc3ccccc3)C(=O)N(C)c3ccc(Cl)cc3)c2c1`: the CC50 at 72 h in data set [1] was more than 50 µM. Moreover, in data set [6], the EC50 turned out to be 0.31 µM. Also, the half-life at 1 µM is 1.8 min in data set [3] and 0.6 min in data set [4].
Consider `COc1ccc2[nH]cc(CC(=O)N[C@@H](Cc3ccccc3)C(=O)N(C)c3cccc(F)c3)c2c1`, for which the 50% cytotoxic concentration (CC50) at 72 h in data set [1] is more than 50 µM. Besides, in data set [6], the EC50 was 0.99 µM.
`Cc1ccc(N(C)C(=O)[C@H](Cc2ccccc2)NC(=O)Cn2cnc3c2c(=O)n(C)c(=O)n3C)cc1`: the CC50 at 72 h in data set [1] was more than 50 µM. Also, the inhibition at 20 µM in data set [2] is 98%. The inhibition at 2 µM in data set [5] is 18%.

For the origin of these results see ChEMBL document CHEMBL4706536, “Novel HIV-1 capsid-targeting small molecules of the PF74 binding site” (Eur J Med Chem, 2020).
